From ChEMBL document CHEMBL1914377, “Preliminary finding on a new calcium channel entry blocker chemotype: 5,6-diamino-4-hydroxy-2-mercaptopyrimidine derivatives” (J Med Chem, 2011)

Assays:
[1] = Cardiovascular activity in guinea pig spontaneously beating right atrium assessed as negative chronotropic activity by measuring decrease of atrial rate at 10^-4 M relative to control; type: functional; settings: Cavia porcellus, Cardiac atrium
[2] = Cardiovascular activity in guinea pig left atrium assessed as negative inotropic activity by measuring decrease of 1 Hz-induced tension at 10^-4 M relative to control; type: functional; settings: Cavia porcellus, Cardiac atrium
Aorta [3] = test: Vasorelaxant activity in guinea pig K+-depolarized guinea pig aortic strip assessed as inhibition of calcium-induced contraction at 10^-4 M relative to control; type: functional; settings: Cavia porcellus
[4] = Cardiovascular activity in guinea pig spontaneously beating right atrium assessed as negative chronotropic activity by measuring decrease of atrial rate; type: functional; settings: Cavia porcellus, Cardiac atrium
Summary of the method: (§1)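 Log concentration–response curves fitted by probit analysis (Litchfield and Wilcoxon), n = 4–7. They were not calculated when the maximum effect was below 50%.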

[5] = Cardiovascular activity in guinea pig left atrium assessed as negative inotropic activity by measuring decrease of 1 Hz-induced tension; type: functional, tissue-based; settings: Cavia porcellus, Cardiac atrium; summary of the method: as §1
[6] = Cardiovascular activity in guinea pig left atrium assessed as negative inotropic activity by measuring decrease of 1 Hz-induced tension at 5 x 10^-6 M relative to control; type: functional; settings: Cavia porcellus, Cardiac atrium
[7] = Cardiovascular activity in guinea pig spontaneously beating right atrium assessed as negative chronotropic activity by measuring decrease of atrial rate at 10^-5 M relative to control; type: functional; settings: Cavia porcellus, Cardiac atrium
Aorta [8] = test: Vasorelaxant activity in guinea pig K+-depolarized guinea pig aortic strip assessed as inhibition of calcium-induced contraction at 5 x 10^-5 M relative to control; type: functional; settings: Cavia porcellus
[9] = Cardiovascular activity in guinea pig left atrium assessed as negative inotropic activity by measuring decrease of 1 Hz-induced tension at 5 x 10^-5 M relative to control; type: functional; settings: Cavia porcellus, Cardiac atrium
TT = test: Inhibition of T-type calcium channel expressed in human TT cells using Ba2+ as charge carrier at 10 uM by patch clamp electrophysiological assay relative to control; type: cell-based
Summary of the method: (§2)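 Whole-cell patch clamp with Ba2+ currents. L-type current was recorded in transfected CHO cells and T-type current in TT cells, whose only voltage-gated Ca2+ currents are T-type. The read-out was percent decrease in peak current, comparing the mean of five consecutive steady-state sweeps in control and in drug. Results are mean ± SEM, n = 5–7 cells per group.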

[10] = Vasorelaxant activity in guinea pig K+-depolarized guinea pig longitudinal smooth muscle assessed as inhibition of calcium-induced contraction; type: functional, Cavia porcellus
[11] = Cardiovascular activity in guinea pig spontaneously beating right atrium assessed as negative chronotropic activity by measuring decrease of atrial rate at 5 x 10^-5 M relative to control; type: functional; settings: Cavia porcellus, Cardiac atrium
CHO = test: Inhibition of L-type alpha9beta3alpha2/gamma4 calcium channel expressed in CHO cells using Ba2+ as charge carrier at 10 uM by patch clamp electrophysiological assay relative to control; type: cell-based; summary of the method: as §2
[12] = Vasorelaxant activity in guinea pig K+-depolarized guinea pig longitudinal smooth muscle assessed as inhibition of calcium-induced contraction at 10^-5 M relative to control; type: functional; settings: Cavia porcellus
Summary of the method: (§3)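 Guinea-pig longitudinal smooth muscle depolarized with K+ (80 mM). Percent inhibition of calcium-induced contraction was measured at single concentrations of 10^-4 M, 5 × 10^-5 M or 10^-5 M. Results are mean ± SEM.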

[13] = Cardiovascular activity in guinea pig left atrium assessed as negative inotropic activity by measuring decrease of 1 Hz-induced tension at 10^-5 M relative to control; type: functional; settings: Cavia porcellus, Cardiac atrium
[14] = Vasorelaxant activity in guinea pig K+-depolarized guinea pig longitudinal smooth muscle assessed as inhibition of calcium-induced contraction at 10^-4 M relative to control; type: functional; settings: Cavia porcellus; summary of the method: as §3
[15] = Cardiovascular activity in guinea pig left atrium assessed as negative inotropic activity by measuring decrease of 1 Hz-induced tension in presence of adenosine A1 receptor antagonist DPCPX; type: functional, tissue-based; settings: Cavia porcellus, Cardiac atrium
Summary of the method: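 Negative inotropic concentration–response determined in the presence of the A1 antagonist DPCPX at 1 μM.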

Aorta [16] = test: Vasorelaxant activity in guinea pig K+-depolarized guinea pig aortic strip assessed as inhibition of calcium-induced contraction; type: functional, tissue-based; settings: Cavia porcellus; summary of the method: as §1
[17] = Vasorelaxant activity in guinea pig K+-depolarized guinea pig longitudinal smooth muscle assessed as inhibition of calcium-induced contraction at 5 x 10^-5 M relative to control; type: functional; settings: Cavia porcellus; summary of the method: as §3

SMILES	inhibition at 100 µM [1] [%]	inhibition at 100 µM [2] [%]	inhibition at 100 µM (Aorta [3]) [%]	EC50 [5] [nM]	inhibition (TT) [%]	IC50 [10] [nM]	inhibition (CHO) [%]	inhibition at 10 µM [13] [%]	also measured
CC(=O)Nc1nc(SCc2ccccc2)[nH]c(=O)c1N(Cc1ccccc1)Cc1ccccc1	95	90	31	1410					EC30 [4]: 6790 nM
CCCSc1nc(NC(C)=O)c(N(CCC)CCC)c(=O)[nH]1			30	280					inhibition at 5 µM [6]: 62%; inhibition at 10 µM [7]: 7%
Nc1nc(SCc2ccccc2)[nH]c(=O)c1N(Cc1ccccc1)Cc1ccccc1	80	60		3160					EC30 [4]: 8630 nM; inhibition at 50 µM (Aorta [8]): 2%
CCCSc1nc(NC(C)=O)c(N(CCC)CCC)c(OCC)n1			23	1000					inhibition at 50 µM [9]: 71%; inhibition at 10 µM [7]: 2%
CCCSc1nc(NC(C)=O)c(N(CCC)CCC)c(=O)n1CC				530	22.3	4860	56		inhibition at 50 µM [9]: 60%; inhibition at 50 µM [11]: 13%; inhibition at 50 µM (Aorta [8]): 13%; inhibition [12]: 72%
CCn1c(SCCOC)nc(N)c(N(CCOC)CCOC)c1=O	11		33	230	24.7	21500	52	76	inhibition [14]: 60%
CCn1c(SCc2ccccc2)nc(N)c(N(Cc2ccccc2)Cc2ccccc2)c1=O	63	56	7	450	11.9	2910	60.7		EC50 [15]: 500 nM; inhibition [14]: 94%; EC30 [4]: 18100 nM
CCCSc1nc(N)c(N(CCC)CCC)c(=O)[nH]1		87	54	1960		13900			IC50 (Aorta [16]): 14900 nM; inhibition at 50 µM [11]: 39%; inhibition [17]: 87%
CCOc1nc(SCCOC)nc(N)c1N(CCOC)CCOC	45		22	310					inhibition at 50 µM [9]: 79%
CCOc1nc(SCc2ccccc2)nc(NC(C)=O)c1N(Cc1ccccc1)Cc1ccccc1	44			270				64	inhibition at 50 µM (Aorta [8]): 20%
COCCSc1nc(NC(C)=O)c(N(CCOC)CCOC)c(=O)[nH]1		90	2	960					inhibition at 50 µM [11]: 6%
CCn1c(SCc2ccccc2)nc(NC(C)=O)c(N(Cc2ccccc2)Cc2ccccc2)c1=O			25	290	15.2	1480	58		inhibition at 50 µM [9]: 66%; EC30 [4]: 14100 nM; inhibition at 50 µM [11]: 72%; inhibition [12]: 90%
CCCSc1nc(N)c(N(CCC)CCC)c(OCC)n1	27		16	150		10700		68	inhibition [14]: 83%
COCCSc1nc(N)c(N(CCOC)CCOC)c(=O)[nH]1			10	340				93	inhibition at 10 µM [7]: 13%
CCOc1nc(SCCOC)nc(NC(C)=O)c1N(CCOC)CCOC	3		10	620				80	
CCCSc1nc(N)c(N(CCC)CCC)c(=O)n1CC			28	600	35.3	3390	54	56	inhibition at 50 µM [11]: 22%; inhibition [17]: 93%
CCn1c(SCCOC)nc(NC(C)=O)c(N(CCOC)CCOC)c1=O	2	81	2	770	12.3	23800	37		inhibition [14]: 91%
CCOc1nc(SCc2ccccc2)nc(N)c1N(Cc1ccccc1)Cc1ccccc1	33	62		1490					inhibition at 50 µM (Aorta [8]): 2%
